Source: paper PMC9071802 (RSC Advances, 2019)

Tests used:
[1] = system: LasR, P. aeruginosa PAO-JP2; settings: read-out: IC50, LasR activity; cited from earlier work
[2] = system: LasR, P. aeruginosa PAO-JG21; settings: read-out: IC50, LasR activity; cited from earlier work
[3] = system: P. aeruginosa MH602 lasB reporter strain (PlasB: gfp(ASV)); experiment: Quorum sensing inhibition assay, GFP fluorescence of lasB reporter strain; assay type: cell-based, Pseudomonas aeruginosa; settings: for inhibition at 250 µM / inhibition at 62.5 µM / inhibition at 125 µM: Pseudomonas aeruginosa, ± standard deviation, NA: no activity; for inhibition at 250 µM: read-out: Percentage inhibition of GFP fluorescence, 250 μM; for inhibition at 62.5 µM: read-out: Percentage inhibition of GFP fluorescence, 62.5 μM; for inhibition at 125 µM: read-out: Percentage inhibition of GFP fluorescence, 125 μM
Method in brief: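 The reporter is a chromosomal lasB promoter–gfp(ASV) fusion responsive to 3-oxododecanoyl-HSL. Cultures were grown overnight in LB10, then diluted 1:100 in ABT with 0.25% tryptone and 0.13% yeast extract plus ampicillin 100 µg mL⁻¹ and gentamicin 20 µg mL⁻¹. Test compound in DMSO was tested at 62.5, 125 or 250 µM, with 1% DMSO controls. Cultures were incubated at 37 °C and shaken briefly before each read. Fluorescence (ex 485/em 535 nm) and OD600 were read every 30 min for 20 h, in triplicate per experiment.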

[4] = system: Human Embryonic Kidney cell lines (HEK-293); experiment: Cytotoxicity MTT assay; assay type: cell-based; settings: HEK-293, 25, 50 and 100 μM, 24 h
Method in brief: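 HEK cells were grown in high-glucose DMEM with 10% FBS and 1% pen-strep at 37 °C and 5% CO₂. They were seeded at 10⁴ cells/well and left overnight. Test compound from DMSO stock was diluted in medium to 25, 50 and 100 µM and applied for 24 h, with a DMSO blank and a positive control. MTT in phenol-red-free DMEM was added for 3 h. Formazan was dissolved in DMSO and read at 570 and 650 nm. Viability was expressed as % of untreated control.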

Compound | IC50 [1] [nM] | IC50 [2] [nM] | inhibition at 250 µM [3] [%] | inhibition at 62.5 µM [3] [%] | inhibition at 125 µM [3] [%] | QSI activity ([3]; at 62.5–250 μM) | Cytotoxicity [4]
Cc1cc2nc(N)[nH]c2cc1C [II, 5,6-dimethyl-2-aminobenzimidazole] | 2300 | 1400 | – | – | – | – | –
O=C(CCCc1cn(CC(=O)NC2CCCCC2)nn1)Nc1nc2ccccc2[nH]1 [11b, N-(1H-Benzo[d]imidazol-2-yl)-4-(1-(2-(cyclohexylamino)-2-oxoethyl)-1H-1,2,3-triazol-4-yl)butanamide] | – | – | 12.9 ± 20.2 | – | – | – | –
CC(C)(C)c1ccc(-c2cn(CC(=O)Nc3nc4ccccc4[nH]3)nn2)cc1 [6l, N-(1H-Benzo[d]imidazol-2-yl)-2-(4-(4-(tert-butyl)phenyl)-1H-1,2,3-triazol-1-yl)acetamide] | – | – | 35.2 ± 8.78 | – | – | – | –
Cc1ccc(-c2cn(CC(=O)Nc3nc4ccccc4[nH]3)nn2)cc1 [6k, N-(1H-Benzo[d]imidazol-2-yl)-2-(4-(p-tolyl)-1H-1,2,3-triazol-1-yl)acetamide] | – | – | 35.9 ± 13.8 | 36.8 ± 6.63 | 32.3 ± 22.2 | – | –
Cc1cc2nc(NC(=O)CCCc3cn(CC(=O)Nc4ccccn4)nn3)[nH]c2cc1C [12c, N-(5,6-Dimethyl-1H-benzo[d]imidazol-2-yl)-4-(1-(2-oxo-2-(pyridin-2-ylamino)ethyl)-1H-1,2,3-triazol-4-yl)butanamide] | – | – | 48.3 ± 13.4 | – | 7.07 ± 11.8 | – | –
O=C(Cn1cc(-c2ccc(Br)cc2)nn1)Nc1nc2ccccc2[nH]1 [6j, N-(1H-Benzo[d]imidazol-2-yl)-2-(4-(4-bromophenyl)-1H-1,2,3-triazol-1-yl)acetamide] | – | – | 50.7 ± 10.9 | 45.7 ± 5.44 | 46.2 ± 8.52 | – | –
O=C(Cn1cc(-c2ccc(Cl)cc2)nn1)Nc1nc2ccccc2[nH]1 [6i, N-(1H-Benzo[d]imidazol-2-yl)-2-(4-(4-chlorophenyl)-1H-1,2,3-triazol-1-yl)acetamide] | – | – | 65 ± 8.25 | 52.9 ± 8.86 | 60.5 ± 6.16 | – | –
O=C(CCCc1cn(-c2ccc([N+](=O)[O-])cc2)nn1)Nc1nc2ccccc2[nH]1 [11d, N-(1H-Benzo[d]imidazol-2-yl)-4-(1-(4-nitrophenyl)-1H-1,2,3-triazol-4-yl)butanamide] | – | – | 39.4 ± 4.6 | 21.2 ± 1.76 | 21.4 ± 2.62 | – | –
O=C(CCc1cn(CC(=O)NC2CCCCC2)nn1)Nc1nc2ccccc2[nH]1 [10a, N-(1H-Benzo[d]imidazol-2-yl)-3-(1-(2-(cyclohexylamino)-2-oxoethyl)-1H-1,2,3-triazol-4-yl)propanamide] | – | – | 47.4 ± 2.69 | 38.4 ± 7.72 | 42.4 ± 8.46 | 38–47% | –
Cc1cc2nc(NC(=O)Cn3cc(CSc4nc5ccccc5[nH]4)nn3)[nH]c2cc1C [7e, 2-(4-(((1H-Benzo[d]imidazol-2-yl)thio)methyl)-1H-1,2,3-triazol-1-yl)-N-(5,6-dimethyl-1H-benzo[d]imidazol-2-yl)acetamide] | – | – | 16 ± 26.1 | 15.1 ± 9.82 | – | – | –
O=C(CCCc1cn(CC(=O)NC2CCCC2)nn1)Nc1nc2ccccc2[nH]1 [11a, N-(1H-Benzo[d]imidazol-2-yl)-4-(1-(2-(cyclopentylamino)-2-oxoethyl)-1H-1,2,3-triazol-4-yl)butanamide] | – | – | 51.2 ± 7.1 | 42.3 ± 10.3 | 45.9 ± 8.18 | – | –
Cc1cc2nc(NC(=O)Cn3cc(-c4ccc([N+](=O)[O-])cc4)nn3)[nH]c2cc1C [7m, N-(5,6-Dimethyl-1H-benzo[d]imidazol-2-yl)-2-(4-(4-nitrophenyl)-1H-1,2,3-triazol-1-yl)acetamide] | – | – | 53.9 ± 9.78 | 21 ± 10.3 | 31.5 ± 16.2 | – | –
Cc1cc2nc(NC(=O)Cn3cc(Cn4cc(Cl)ccc4=O)nn3)[nH]c2cc1C [7f, 2-(4-((5-Chloro-2-oxopyridin-1(2H)-yl)methyl)-1H-1,2,3-triazol-1-yl)-N-(5,6-dimethyl-1H-benzo[d]imidazol-2-yl)acetamide] | – | – | 36.8 ± 7.9 | 26.1 ± 7.69 | 29 ± 13.6 | – | –
Cc1cc2nc(NC(=O)Cn3cc(-c4ccc(Br)cc4)nn3)[nH]c2cc1C [7h, 2-(4-(4-Bromophenyl)-1H-1,2,3-triazol-1-yl)-N-(5,6-dimethyl-1H-benzo[d]imidazol-2-yl)acetamide] | – | – | 57.6 ± 7.43 | 31.2 ± 5.02 | 44.7 ± 14.3 | – | –
O=C(Cn1cc(-c2ccc([N+](=O)[O-])cc2)nn1)Nc1nc2ccccc2[nH]1 [6p, N-(1H-Benzo[d]imidazol-2-yl)-2-(4-(4-nitrophenyl)-1H-1,2,3-triazol-1-yl)acetamide] | – | – | 68.2 ± 3.87 | 63.7 ± 7.51 | 67.1 ± 5.45 | – | low cytotoxicity
CCCCCCCCCc1cn(CC(=O)Nc2nc3ccccc3[nH]2)nn1 [6d, N-(1H-Benzo[d]imidazol-2-yl)-2-(4-nonyl-1H-1,2,3-triazol-1-yl)acetamide] | – | – | 48.5 ± 12.7 | 30.6 ± 7.62 | 41.9 ± 4.5 | – | –
O=C(Cn1cc(CCCC(=O)Nc2nc3ccccc3[nH]2)nn1)Nc1ccccn1 [11c, N-(1H-Benzo[d]imidazol-2-yl)-4-(1-(2-oxo-2-(pyridin-2-ylamino)ethyl)-1H-1,2,3-triazol-4-yl)butanamide] | – | – | 19.4 ± 8.16 | 3.69 ± 11.2 | 15.7 ± 8.81 | – | –
